Values joined by “and” are separate entries in the source; they are usually repeats but may differ in a detail not shown here. Equal entries are not always repeated. Values belong to the molecule of their own block, whether it stands above or below them.
What was measured:
MYC353–439 = MYC353–439 (Homo sapiens, UniProt P01106); assay: Fluorescence polarization competition assay against 10074-G5; assay type: binding
GSK3β-mediated MYC pT58 = GSK3β-mediated MYC pT58 (Homo sapiens, UniProt P01106); assay: In vitro kinase assay; assay type: biochemical; details: 6 μM
GSK3β-mediated MYC pT58, sequence (P01106 16-454): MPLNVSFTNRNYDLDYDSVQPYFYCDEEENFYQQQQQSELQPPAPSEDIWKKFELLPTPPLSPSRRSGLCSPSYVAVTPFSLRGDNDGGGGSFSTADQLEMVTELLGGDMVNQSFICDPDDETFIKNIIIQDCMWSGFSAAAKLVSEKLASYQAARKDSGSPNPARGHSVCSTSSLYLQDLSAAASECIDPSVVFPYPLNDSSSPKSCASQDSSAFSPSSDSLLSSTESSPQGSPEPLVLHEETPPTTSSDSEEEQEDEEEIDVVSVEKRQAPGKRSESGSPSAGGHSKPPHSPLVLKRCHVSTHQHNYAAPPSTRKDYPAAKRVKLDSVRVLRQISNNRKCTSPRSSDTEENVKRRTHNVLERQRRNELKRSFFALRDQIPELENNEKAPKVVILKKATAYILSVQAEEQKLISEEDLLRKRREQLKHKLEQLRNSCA
Procedure, shortened: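 Phosphorylation reactions were run in kinase buffer (25 mM Tris-HCl pH 7.5, 5 mM β-glycerophosphate, 2 mM DTT, 0.1 mM sodium vanadate, 10 mM MgCl₂) at room temperature for 2 hr in total.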

[1] = tested on: Lewis Lung Carcinoma (LLC1); assay: LLC1 allograft lung cancer mouse model; assay type: in vivo; details: 100 mg/kg/day
Procedure, shortened: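 LLC1 cells (1 × 10⁶) in PBS:matrigel 1:1 were injected subcutaneously into the flanks of female C57BL/6 mice, aged 6–8 weeks. Mice were randomised 3 days after inoculation and given test compound i.p. as 50 mg/kg twice daily (100 mg/kg/day). Tumour growth and body weight were followed, n = 7 mice/group, mean ± SEM.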

[2] = Maximum tolerated dose / acute toxicity in mice; assay type: in vivo; details: p.o., single dose at 50, 100, 250, 500 or 1000 mg/kg
MYC [3] = assay: Western blot of MYC protein level, stability and phosphorylation in cells; assay type: cell-based, human; details: 8 μM
Procedure, shortened: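 PC3 cells, or PC3 stably expressing Flag-MYC, Flag-MYCT58A or Flag-MYCS62A (lentiviral, 1.5 μg/ml puromycin selection), were used. For stability, cells were pretreated 3 hr with compound or DMSO, then given cycloheximide and harvested at time points. MYC, pT58, pS62, GSK3β and pGSK3β S9 were detected by western blot over a time course. Band intensities were densitometrically quantified.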

MV-411 AML xenografts = assay: MV-411 AML xenograft; assay type: in vivo, mouse
Procedure, shortened: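 Immunodeficient mice were inoculated with 5×10⁶ MV-411 cells in PBS:matrigel 1:1. They were randomised by tumour volume at ~200 to 500 mm³ and dosed with vehicle, test compound, or test compound plus Ara-C, 5 days a week for 3 weeks. Calipers were read twice weekly and volume was taken as (length × width × width)/2. Body weight was monitored, n = 4 mice/group, mean ± SEM.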

[4] = tested on: MYC transcriptional activity (E-box-luciferase); assay: E-box luciferase reporter assay in vitro; assay type: cell-based
Procedure, shortened: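 MycCaP cells stably carrying either MYC E-box-luciferase reporter or control mCherry-P2A-luciferase vector plated 10000 cells/well. Serial dilution of test compound added the next day; luminescence read by Steady-Glo after 4 hr treatment.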

MYC [5] = target: T1, MYC (Homo sapiens, UniProt P01106); assay: Cellular thermal shift assay; assay type: cell-based; details: PC3 cells
Procedure, shortened: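 PC3 cells (70–80% confluent; also PC3 stably expressing Flag-MYCT58A, puromycin 1.5 μg/ml selected) treated with test compound or DMSO for 30 min. Cells washed, resuspended in PBS with protease/phosphatase inhibitors plus the same compound dose, split into 7–10 aliquots (~1 million cells each), heated 2 min at graded temperatures, then 3 min room temperature. Lysates boiled 5 min at 90 °C; MYC quantified by Western blot densitometry to build melt curves.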
Target sequence in this assay (P01106 16-454): as above

[6] = 14-day toxicology in mice; assay type: in vivo, mouse; details: 100 mg/kg daily for 14 days, analyzed one week later
[7] = Pharmacokinetics of 975 in CD-1 mice; details: male, CD-1, mouse, in vivo, po
[8] = tested on: MYC-dependent cancer cells; assay: Cell viability, MYC-dependent cancer cells; assay type: cell-based; details: prostate cancer cells versus PC12, 5 days
Procedure, shortened: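 Cells were seeded at 1000 to 5000 per well in 96-well plates, depending on cell type. Viable cells were counted, or MTS absorbance was read at 490 nm, 2 to 7 days after treatment. MycCaP, PC3, LNCaP and P493–6 were grown in RPMI1640, SK-N-BE(2) in F12 and MV411 in IMDM, each with 10% heat-inactivated FBS and 1% penicillin-streptomycin.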

MycCaP tumor allografts = assay: MycCaP allograft/xenograft mouse model; assay type: in vivo
Procedure, shortened: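 Male FVB (allograft) or NSG (xenograft) mice, 6–8 weeks, ~25 g, acclimated >4 days. Injected s.c. in flanks with 1 × 10⁶ MycCaP E-box-luciferase cells in 100 μl Matrigel. Tumors followed by caliper ((length × width × width)/2) and by bioluminescent imaging after i.p. substrate injection. Body weight recorded. Tumor tissue assessed by H&E and immunofluorescence for Ki67, MYC pT58 and PD-L1.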

MYC [9] = target: T1, MYC; assay: Biotinylated compound pull down, MYC; assay type: binding; details: for competition of MYC binding to Biotin-361: PC3 cell lysate, excess competitor
Procedure, shortened: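 Nuclear extract from PC3 cells prepared with a nuclear co-IP kit in low co-IP buffer at 150 mM NaCl final. Extract pre-cleared on streptavidin beads 1 hr at 4 °C. About 100 μg extract incubated overnight at 4 °C on a rotator with 1 to 10 μM biotinylated test compound, 10 μM D-biotin or DMSO. Recombinant MYC (0.5 μg) run the same way in buffer with 1% BSA, without pre-clearing. Bound MYC detected by Western blot. For competition, lysate pre-treated with competitor before biotin probe (5 μM).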
Target sequence in this assay (P01106 16-454): as above

HIF-1α = HIF-1α (Homo sapiens, UniProt Q16665); assay: Biotinylated compound pull down, HIF-1α; assay type: binding; details: cell lysates
HIF-1α, sequence (Q16665 whole entry): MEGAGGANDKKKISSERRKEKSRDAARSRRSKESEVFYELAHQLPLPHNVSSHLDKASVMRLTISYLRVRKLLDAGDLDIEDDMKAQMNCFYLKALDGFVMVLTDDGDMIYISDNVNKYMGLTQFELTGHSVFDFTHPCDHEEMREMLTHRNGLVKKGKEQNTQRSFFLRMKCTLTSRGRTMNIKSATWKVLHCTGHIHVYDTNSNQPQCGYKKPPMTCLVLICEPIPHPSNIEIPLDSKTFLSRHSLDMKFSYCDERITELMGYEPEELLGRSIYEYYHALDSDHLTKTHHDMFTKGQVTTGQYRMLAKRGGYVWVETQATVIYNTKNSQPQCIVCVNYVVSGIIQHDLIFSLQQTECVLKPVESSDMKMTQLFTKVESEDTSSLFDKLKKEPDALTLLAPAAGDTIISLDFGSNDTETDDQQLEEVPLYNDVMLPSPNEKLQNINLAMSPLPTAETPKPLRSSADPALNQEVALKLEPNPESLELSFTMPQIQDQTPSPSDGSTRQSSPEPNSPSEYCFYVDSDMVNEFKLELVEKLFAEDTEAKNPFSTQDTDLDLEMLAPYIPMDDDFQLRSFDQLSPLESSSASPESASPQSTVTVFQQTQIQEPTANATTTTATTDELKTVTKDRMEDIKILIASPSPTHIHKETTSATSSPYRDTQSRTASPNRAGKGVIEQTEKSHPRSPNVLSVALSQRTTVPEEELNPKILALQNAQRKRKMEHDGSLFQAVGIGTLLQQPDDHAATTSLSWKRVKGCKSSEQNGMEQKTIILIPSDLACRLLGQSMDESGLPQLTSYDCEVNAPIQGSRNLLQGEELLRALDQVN
Procedure, shortened: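 A biotin-conjugated test compound was used as bait. Nuclear complexes came from exponentially growing PC3 and P493–6 cells, extracted with a nuclear complex co-IP kit. The pull-down ran in low co-IP buffer with NaCl added to a final 150 mM.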

MYC [10] = target: T1, MYC; assay: STD NMR, MYC; assay type: binding; details: 975 phosphate analog 100 μM, G5 200 μM
Procedure, shortened: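 Buffer: 50 mM HEPES, 500 mM NaCl, 10 mM β-mercaptoethanol, 5% glycerol, 30 mM imidazole. Ligand spectra recorded with and without each protein individually.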
Target sequence in this assay (P01106 368-454): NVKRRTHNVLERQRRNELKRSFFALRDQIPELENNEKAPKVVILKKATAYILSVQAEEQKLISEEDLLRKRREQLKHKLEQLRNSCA

MAX(S) = MAX(S) (Homo sapiens, UniProt P61244-2 1-151); assay: EMSA
[11] = MycCaP allograft, 100 mg/kg/day i.p. for 14 days

MYC353–439, sequence (P01106 368-454): as above

Molecule: Cn1nc(C(F)(F)F)cc1-c1ccc(OCc2ccc(Cl)cc2)c(-c2ccc(Cl)c(C(F)(F)F)c2)c1O [Compound 975, 4’-chloro-6-((4-chlorobenzyl)oxy)-3-(1-methyl-3-(trifluoromethyl)-1H-pyrazol-5-yl)-3’-(trifluoromethyl)-[1,1’-biphenyl]-2-ol]
Kd (MYC353–439): 2500 nM | pT58 levels in in vitro kinase assay (GSK3β-mediated MYC pT58): directly increased GSK3β-mediated MYC pT58 | body weight [1]: no changes in body weight | tumor growth [1]: inhibited tumor growth | well tolerated single dose, acute toxicity [2]: up to 1000 mg/kg | MYC degradation and phosphorylation on T58 (MYC [3]): enhanced MYC degradation and phosphorylation on T58 | efficacy as a single agent (MV-411 AML xenografts; 50 mg/kg/day, 5 days a week): reduced efficacy as a single agent | body weight, combination with Ara-C (MV-411 AML xenografts; 975 50 mg/kg/day, Ara-C 20 mg/kg/day): no obvious impact on mouse body weight | tumor growth, combination with Ara-C (MV-411 AML xenografts; 975 50 mg/kg/day, Ara-C 20 mg/kg/day, 5 days a week): synergized with Ara-C | E-box-luciferase versus CMV-luciferase activity in vitro [4]: selectively suppressed E-box-luciferase activity | MYC target engagement by CETSA (MYC [5]; 8 μM): confirmed MYC target engagement | gross and histological analysis of organs [6]: no obvious pathologic abnormalities | hematology, blood chemistry, kidney and liver function [6]: normal complete blood count and differential, normal blood chemistry, and normal kidney and liver function | Cmax ([7]; 100 mg/kg): 41500 ng/mL and 74 µM | half-life ([7]; 100 mg/kg): 7 h | Cmax ([7]; 250 mg/kg): 54000 ng/mL and 96 µM | half-life ([7]; 250 mg/kg): 12 h | cell viability [8]: inhibited cell viability in a MYC-dependent manner | tumor inhibition, FVB versus NSG mice (MycCaP tumor allografts; 50 mg/kg twice daily, 3 days): more strongly than in immunodeficient NSG mice | pT58 and PD-L1 levels in tumor tissue (MycCaP tumor allografts; 100 mg/kg/day i.p. for 14 days): increased pT58 and PD-L1 levels | tumor growth, 975 alone (MycCaP tumor allografts; 100 mg/kg/day, 2 days on/2 days off): slowed tumor growth | tumor infiltration of immune cells (MycCaP tumor allografts; CD3+ T cells, B220+ B cells, NKp46+ NK cells, 100 mg/kg/day for 14 days): enhanced tumor infiltration of CD3+ T cells | survival (MycCaP tumor allografts; [11]): increased survival | tumor growth (MycCaP tumor allografts; [11]): significantly inhibited tumor growth

Molecule: Cn1nc(C(F)(F)F)cc1-c1ccc(OCCCNC(=O)CCOCCOCCOCCOCCOCCOCCNC(=O)CCCC[C@@H]2SCC3NC(=O)NC32)c(-c2cc(C(F)(F)F)cc(C(F)(F)F)c2)c1O (stereo partly drawn) [Biotin-361, N-(3-((6-hydroxy-5-(1-methyl-3-(trifluoromethyl)-1H-pyrazol-5-yl)-3’,5’-bis(trifluoromethyl)-[1,1’-biphenyl]-2-yl)oxy)propyl)-1-(5-((4S)-2-oxohexahydro-1H-thieno[3,4-d]imidazol-4-yl)pentanamido)-3,6,9,12,15,18-hexaoxahenicosan-21-amide]
pull down of HIF-1α (HIF-1α): not MAX or another bHLH protein HIF-1α | pull down of recombinant MYC and endogenous MYC (MYC [9]; cell lysates): pulled down

Molecule: O=P(O)(O)OCOc1ccc(-c2cc(C(F)(F)F)n[nH]2)c(O)c1-c1ccc(Cl)c(C(F)(F)F)c1 [975 phosphate analog, ((4’-chloro-6-hydroxy-3’-(trifluoromethyl)-5-(3-(trifluoromethyl)-1H-pyrazol-5-yl)-[1,1’-biphenyl]-2-yl)oxy)methyl dihydrogen phosphate]
binding to MYC by STD NMR (MYC [10]): bound to MYC

B1: HEX E-box oligo (dsDNA)
DNA 1: CACCCGGTCACGTGGCCTACAC
DNA 2: GTGTAGGCCACGTGACCGGGTG
binding result (MAX(S)): no binding

Second part, the molecule after the results:

competition of MYC binding to Biotin-361 (MYC [9]): competed
Molecule: Cn1nc(C(F)(F)F)cc1-c1ccc(OCOP(=O)(O)O)c(-c2cc(C(F)(F)F)cc(C(F)(F)F)c2)c1O [Phosphate-361, ((6-hydroxy-5-(1-methyl-3-(trifluoromethyl)-1H-pyrazol-5-yl)-3’,5’-bis(trifluoromethyl)-[1,1’-biphenyl]-2-yl)oxy)methyl dihydrogen phosphate]

binding to MYC by STD NMR (MYC [10]): confirmed interaction | competition of MYC binding to Biotin-361 (MYC [9]): competed | thermal stability of MYC protein (CETSA) (MYC [5]; 30 min, 361 4–10 μM, G5 15–60 μM, 360 6 μM): significant thermal destabilization
Molecule: O=[N+]([O-])c1ccc(Nc2ccccc2-c2ccccc2)c2nonc12 [Compound G5, reference compound]

pull down of MYC protein (MYC [9]; 10 μM, PC3 cells): pulled down MYC protein
Molecule: Cn1nc(C(F)(F)F)cc1-c1ccc(OCCNC(=O)CCOCCOCCOCCOCCNC(=O)CCCC[C@@H]2SCC3NC(=O)NC32)c(-c2cc(C(F)(F)F)cc(C(F)(F)F)c2)c1O (stereo partly drawn) [Biotin-975, N-(2-((6-hydroxy-5-(1-methyl-3-(trifluoromethyl)-1H-pyrazol-5-yl)-3’,5’-bis(trifluoromethyl)-[1,1’-biphenyl]-2-yl)oxy)ethyl)-1-(5-((4S)-2-oxohexahydro-1H-thieno[3,4-d]imidazol-4-yl)pentanamido)-3,6,9,12-tetraoxapentadecan-15-amide]
